Source: ChEMBL document CHEMBL4304789, “Design, Synthesis, and Biological Evaluation of 2,4-Imidazolinedione Derivatives as HDAC6 Isoform-Selective Inhibitors” (ACS Med Chem Lett, 2019)
Calls of active or inactive are those of the source. No cut-off for these calls is given here.

How the values were obtained:
HL-60 [1] = assay: Antiproliferative activity against human HL60 cells incubated for 48 hrs by MTT assay; type: functional, cell-based; conditions: HL-60, 48 h
Histone deacetylase 3 = Histone deacetylase 3 (Homo sapiens, UniProt O15379); assay: Inhibition of HDAC3 (unknown origin) using Ac-LeuGlyLys(Ac)-AMC as substrate preincubated for 5 mins followed by substrate addition and measured after 60 mins by fluorescence based assay
Sequence of Histone deacetylase 3 (O15379 whole entry): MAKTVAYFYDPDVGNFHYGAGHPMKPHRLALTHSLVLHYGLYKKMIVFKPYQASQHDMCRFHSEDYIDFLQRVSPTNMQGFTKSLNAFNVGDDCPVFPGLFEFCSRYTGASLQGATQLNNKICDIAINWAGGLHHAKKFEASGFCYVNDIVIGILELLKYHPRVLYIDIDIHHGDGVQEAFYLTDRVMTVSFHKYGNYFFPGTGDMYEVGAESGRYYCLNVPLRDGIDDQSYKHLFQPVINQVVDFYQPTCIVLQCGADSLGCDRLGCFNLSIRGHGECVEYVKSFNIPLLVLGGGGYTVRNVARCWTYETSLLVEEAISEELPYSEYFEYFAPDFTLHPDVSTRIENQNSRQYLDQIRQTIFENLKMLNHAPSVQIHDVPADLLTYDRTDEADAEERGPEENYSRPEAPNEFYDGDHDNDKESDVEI

Histone deacetylase 8 = target: T1, Histone deacetylase 8 (Homo sapiens, UniProt Q9BY41); assay: Inhibition of HDAC8 (unknown origin) using Ac-LeuGlyLys(tfa)-AMC as substrate preincubated for 5 mins followed by substrate addition and measured after 60 mins by fluorescence based assay
T1 sequence (Q9BY41 whole entry): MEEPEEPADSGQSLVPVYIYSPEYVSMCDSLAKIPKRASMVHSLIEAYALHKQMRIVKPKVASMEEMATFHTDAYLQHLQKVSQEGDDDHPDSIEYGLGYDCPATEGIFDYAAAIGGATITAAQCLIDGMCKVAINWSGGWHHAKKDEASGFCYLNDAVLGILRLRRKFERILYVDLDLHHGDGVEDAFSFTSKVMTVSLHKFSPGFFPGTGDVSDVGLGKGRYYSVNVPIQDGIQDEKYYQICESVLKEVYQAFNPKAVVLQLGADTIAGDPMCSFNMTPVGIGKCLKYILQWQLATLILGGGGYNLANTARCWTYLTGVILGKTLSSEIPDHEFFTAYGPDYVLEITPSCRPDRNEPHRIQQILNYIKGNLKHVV

Histone deacetylase 7 = target: T2, Histone deacetylase 7 (Homo sapiens, UniProt Q8WUI4); assay: Inhibition of HDAC7 (unknown origin) using Ac-LeuGlyLys(tfa)-AMC as substrate preincubated for 5 mins followed by substrate addition and measured after 60 mins by fluorescence based assay
T2 sequence (Q8WUI4 whole entry): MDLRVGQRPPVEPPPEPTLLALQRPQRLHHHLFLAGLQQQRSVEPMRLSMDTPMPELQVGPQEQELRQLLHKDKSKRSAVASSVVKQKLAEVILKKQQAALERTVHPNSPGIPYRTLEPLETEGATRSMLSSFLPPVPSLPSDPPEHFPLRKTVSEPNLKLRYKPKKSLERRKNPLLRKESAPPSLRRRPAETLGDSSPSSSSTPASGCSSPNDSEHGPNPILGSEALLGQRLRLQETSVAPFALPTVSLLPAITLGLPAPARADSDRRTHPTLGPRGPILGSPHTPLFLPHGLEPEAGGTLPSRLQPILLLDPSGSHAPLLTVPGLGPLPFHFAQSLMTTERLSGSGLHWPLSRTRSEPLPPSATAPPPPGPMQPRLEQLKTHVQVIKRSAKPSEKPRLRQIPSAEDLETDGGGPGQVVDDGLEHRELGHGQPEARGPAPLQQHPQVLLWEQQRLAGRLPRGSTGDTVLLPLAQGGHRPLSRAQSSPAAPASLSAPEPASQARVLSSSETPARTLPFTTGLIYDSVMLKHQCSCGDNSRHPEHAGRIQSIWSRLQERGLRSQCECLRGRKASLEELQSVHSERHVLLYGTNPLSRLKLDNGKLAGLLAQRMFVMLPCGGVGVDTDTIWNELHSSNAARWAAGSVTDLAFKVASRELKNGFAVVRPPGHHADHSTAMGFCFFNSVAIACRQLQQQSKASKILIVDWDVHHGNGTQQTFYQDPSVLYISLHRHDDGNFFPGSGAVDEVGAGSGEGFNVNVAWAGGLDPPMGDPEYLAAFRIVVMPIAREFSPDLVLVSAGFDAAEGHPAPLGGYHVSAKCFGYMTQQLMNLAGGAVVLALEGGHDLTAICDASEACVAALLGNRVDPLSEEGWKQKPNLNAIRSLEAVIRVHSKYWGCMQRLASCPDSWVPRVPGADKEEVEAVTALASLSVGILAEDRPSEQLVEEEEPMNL

K562 = assay: Antiproliferative activity against human K562 cells incubated for 48 hrs by MTT assay; type: functional, cell-based; conditions: K562, 48 h
A549 = assay: Antiproliferative activity against human A549 cells incubated for 48 hrs by MTT assay; type: functional, cell-based; conditions: A549, 48 h
Histone deacetylase 2 = Histone deacetylase 2 (Homo sapiens, UniProt Q92769); assay: Inhibition of HDAC2 (unknown origin) using Ac-LeuGlyLys(Ac)-AMC as substrate preincubated for 5 mins followed by substrate addition and measured after 60 mins by fluorescence based assay
Sequence of Histone deacetylase 2 (Q92769 whole entry): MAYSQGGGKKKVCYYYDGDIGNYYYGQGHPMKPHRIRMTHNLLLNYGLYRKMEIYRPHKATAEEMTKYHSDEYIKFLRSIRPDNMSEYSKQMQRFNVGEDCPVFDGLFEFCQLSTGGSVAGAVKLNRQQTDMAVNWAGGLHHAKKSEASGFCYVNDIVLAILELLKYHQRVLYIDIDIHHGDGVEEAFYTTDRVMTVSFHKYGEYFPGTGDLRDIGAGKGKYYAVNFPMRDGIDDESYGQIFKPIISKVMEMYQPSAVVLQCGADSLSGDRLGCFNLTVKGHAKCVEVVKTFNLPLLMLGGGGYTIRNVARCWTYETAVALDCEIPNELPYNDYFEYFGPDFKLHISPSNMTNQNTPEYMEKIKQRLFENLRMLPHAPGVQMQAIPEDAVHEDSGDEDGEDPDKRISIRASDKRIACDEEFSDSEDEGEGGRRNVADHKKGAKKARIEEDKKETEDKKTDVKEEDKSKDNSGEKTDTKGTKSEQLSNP

[2] = target: Histone deacetylase (Homo sapiens) (UniProt Q13547+O15379+Q9UBN7+Q92769+Q9UQL6+Q8WUI4+Q9BY41+Q96DB2+P56524+Q9UKV0+Q969S8); conditions: at 0.08 to 1.6 µM
HL-60 [3] = assay: Induction of cell cycle arrest in human HL60 cells assessed as accumulation of cells at subG1 phase at 0.25 to 0.45 uM incubated for 48 hrs by PI staining based flow cytometric analysis; type: functional
Summary of the method: (§1)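 PI staining of HL-60 cells, with DMSO-treated cells as control, used to read cell-cycle phase distribution including G1 and subG1 fractions. Mean ± SD of at least three independent experiments.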

Homo sapiens [4] = species: Homo sapiens; assay: Selectivity ratio of IC50 for HDAC7 (unknown origin) to IC50 for HDAC6 (unknown origin)
Summary of the method: (§2)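 Each isoform's IC50 comes from a dose–effect curve in an HDAC isoform inhibition panel, with replicates n ≥ 2. The ratio is that isoform's IC50 divided by the HDAC6 IC50.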

Homo sapiens [5] = species: Homo sapiens; assay: Selectivity ratio of IC50 for HDAC11 (unknown origin) to IC50 for HDAC6 (unknown origin); summary of the method: as §2
Homo sapiens [6] = species: Homo sapiens; assay: Selectivity ratio of IC50 for HDAC3 (unknown origin) to IC50 for HDAC6 (unknown origin); summary of the method: as §2
Homo sapiens [7] = species: Homo sapiens; assay: Selectivity ratio of IC50 for HDAC4 (unknown origin) to IC50 for HDAC6 (unknown origin); summary of the method: as §2
HL-60 [8] = assay: Induction of cell cycle arrest in human HL60 cells assessed as accumulation of cells at G1 phase at 0.25 to 0.45 uM incubated for 48 hrs by PI staining based flow cytometric analysis; type: functional; summary of the method: as §1
HL-60 [9] = assay: Induction of apoptosis in human in human HL60 cells assessed as increase in caspase 3 activation at 0.25 to 0.75 uM using […] as substrate preincubated for 24 to 48 hrs followed by substrate addition and measured after 1.5 hrs by fluorescence based assay; type: functional, cell-based
Summary of the method: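 HL-60 cells exposed to 0.25, 0.45 and 0.75 μM for 24 and 48 h, with untreated cells as control; activated caspase 3 measured. Mean ± SD of at least three independent experiments; significance versus untreated control set at p < 0.05.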

Homo sapiens [10] = species: Homo sapiens; assay: Selectivity ratio of IC50 for HDAC2 (unknown origin) to IC50 for HDAC6 (unknown origin); summary of the method: as §2
Homo sapiens [11] = species: Homo sapiens; assay: Selectivity ratio of IC50 for HDAC9 (unknown origin) to IC50 for HDAC6 (unknown origin); summary of the method: as §2
Homo sapiens [12] = species: Homo sapiens; assay: Selectivity ratio of IC50 for HDAC8 (unknown origin) to IC50 for HDAC6 (unknown origin); summary of the method: as §2
Homo sapiens [13] = species: Homo sapiens; assay: Selectivity ratio of IC50 for HDAC1 (unknown origin) to IC50 for HDAC6 (unknown origin); summary of the method: as §2

Row | SMILES | IC50 (HL-60 [1]) | IC50 (Histone deacetylase 3) | IC50 (Histone deacetylase 8) | IC50 (Histone deacetylase 7) | IC50 (K562) | IC50 (A549) | IC50 (Histone deacetylase 2) | inhibition [2] | Activity (HL-60 [3]) | Ratio IC50 (Homo sapiens [4]) | Ratio IC50 (Homo sapiens [5]) | Ratio IC50 (Homo sapiens [6]) | Ratio IC50 (Homo sapiens [7]) | Activity (HL-60 [8]) | Activity (HL-60 [9]) | Ratio IC50 (Homo sapiens [10]) | Ratio IC50 (Homo sapiens [11]) | Ratio IC50 (Homo sapiens [12]) | Ratio IC50 (Homo sapiens [13])
1 | O=C(CCC1C(=O)N(c2ccc(Cl)cc2)C(=O)N1Cc1ccccc1)Nc1ccc(C(=O)NO)cc1 (stereo not given) | 610 nM | 96 nM | 3600 nM | 8800 nM | 830 nM | 9450 nM | 203 nM |  |  |  |  |  |  |  |  |  |  |  | 
2 | Cc1ccc(CN2C(=O)N(c3ccc(Cl)cc3)C(=O)C2CCC(=O)Nc2ccc(C(=O)NO)cc2)cc1 (stereo not given) | 250 nM | 235 nM | > 100000 nM | > 100000 nM | 490 nM | 790 nM | 277 nM | Active | Active | > 20000 | > 20000 | 53 | > 20000 | Active | Active | 63 | > 20000 | > 20000 | 218
3 | O=C(CCC1C(=O)N(c2ccc(Cl)cc2)C(=O)N1Cc1ccc(Br)cc1)Nc1ccc(C(=O)NO)cc1 (stereo not given) | 340 nM | 126 nM | 6700 nM | 6000 nM | 690 nM | 5860 nM | 249 nM |  | Active |  |  |  |  | Active |  |  |  |  | 
